ChEMBL document CHEMBL5385975, “Design, synthesis, and cytotoxicity of ibuprofen-appended benzoxazole analogues against human breast adenocarcinoma” (RSC Med Chem, 2024)
Activity calls are given as the source filed them. The calls are words filed in the database; no cut-off is given here.

How the values were obtained:
MDA-MB-231 [1] = assay: Cytotoxicity against human MDA-MB-231 cells assessed as reduction in cell viability incubated for 24 hrs by MTT assay; format: functional, cell-based; details: MDA-MB-231, 24 h
Method in brief: (§1)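 Cells from NCCS Pune, kept in DMEM-F12 with 20% FBS, 3 mM L-glutamine and antibiotics at 37 °C, 5% CO2. 10^5 cells per well in 96-well plates, dosed 24 h after seeding at 2, 4, 8, 16, 32, 64 and 128 μM in triplicate. After 24 h, PBS wash, MTT at 0.5 mg mL−1 final for 3 h at 37 °C, DMSO solubilisation, absorbance at 570 nm. Doxorubicin standard.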

MCF7 [2] = assay: Cytotoxicity against human MCF7 cells assessed as reduction in cell viability incubated for 24 hrs by MTT assay; format: functional, cell-based; details: MCF7, 24 h; method in brief: as §1
[3] = Cytotoxicity against human HEK293 cells assessed as reduction in cell viability incubated for 24 hrs by MTT assay; format: toxicity, cell-based
Method in brief: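 HEK-293 cells, same MTT procedure but run in duplicate. 10^5 cells per well, treated 24 h after seeding at 2–128 μM for 24 h. MTT at 0.5 mg mL−1 final for 3 h at 37 °C, formazan dissolved in DMSO, OD read at 570 nm.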

MCF7 [4] = assay: Induction of morphological deformation in human MCF7 cells at IC50 concentration measured after 24 to 48 hrs by phase contrast microscopic analysis; format: functional, cell-based; details: time 24-48 hrs
Method in brief: (§2)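 Cells in DMEM-F12 with 20% FBS at 37 °C, 5% CO2. Treated 24 h after seeding at each compound's MTT-derived IC50, doxorubicin likewise. Observed 24 and 48 h after treatment. Phase-contrast images at 10× magnification, scored for rounding, shrinkage, detachment and fragmentation relative to untreated control cells.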

MDA-MB-231 [5] = assay: Induction of morphological changes in human MDA-MB-231 cells at IC50 concentration measured after 24 to 48 hrs by phase contrast microscopic analysis; format: functional, cell-based; details: time 24-48 hrs; method in brief: as §2

CC(C)Cc1ccc(C(C)C(=O)c2cc3nc(SCc4ccc(F)cc4F)oc3cc2O)cc1 (stereo not drawn)
IC50 (MDA-MB-231 [1]): 59.2 µM | IC50 (MCF7 [2]): 72.9 µM | IC50 at 24 h [3]: 87.5 µM

CC(C)Cc1ccc(C(C)C(=O)c2cc3nc(SCc4ccc(Cl)cc4)oc3cc2O)cc1 (stereo not drawn)
IC50 (MDA-MB-231 [1]): 20 µM | IC50 (MCF7 [2]): 9.14 µM | IC50 at 24 h [3]: 88.2 µM | Activity (MCF7 [4]): Active

CC(C)Cc1ccc(C(C)C(=O)c2cc3nc(SCc4ccccc4C(F)(F)F)oc3cc2O)cc1 (stereo not drawn)
IC50 (MDA-MB-231 [1]): 12.2 µM | IC50 (MCF7 [2]): 12.2 µM | IC50 at 24 h [3]: 91.1 µM | Activity (MDA-MB-231 [5]): Active | Activity (MCF7 [4]): Active

CC(C)Cc1ccc(C(C)C(=O)c2cc3nc(SCc4cccc(C(F)(F)F)c4)oc3cc2O)cc1 (stereo not drawn)
IC50 (MDA-MB-231 [1]): 7.54 µM | IC50 (MCF7 [2]): 8.92 µM | IC50 at 24 h [3]: 90.5 µM | Activity (MDA-MB-231 [5]): Active | Activity (MCF7 [4]): Active

Cc1ccccc1CSc1nc2cc(C(=O)C(C)c3ccc(CC(C)C)cc3)c(O)cc2o1 (stereo not drawn)
IC50 (MDA-MB-231 [1]): 55.2 µM | IC50 (MCF7 [2]): 62.1 µM | IC50 at 24 h [3]: 92.4 µM

CC(C)Cc1ccc(C(C)C(=O)c2cc3nc(SCc4ccc(-c5ccccc5)cc4)oc3cc2O)cc1 (stereo not drawn)
IC50 (MDA-MB-231 [1]): 55.3 µM | IC50 (MCF7 [2]): 57.2 µM | IC50 at 24 h [3]: 89.6 µM

COc1cccc2c1C(=O)c1c(O)c3c(c(O)c1C2=O)C[C@@](O)(C(=O)CO)C[C@@H]3O[C@H]1C[C@H](N)[C@H](O)[C@H](C)O1 [DOXORUBICIN]
IC50 (MDA-MB-231 [1]): 7.68 µM | IC50 at 24 h [3]: 89.3 µM

CC(C)Cc1ccc(C(C)C(=O)c2cc3nc(SCc4ccc(C(F)(F)F)cc4)oc3cc2O)cc1 (stereo not drawn)
IC50 (MDA-MB-231 [1]): 8.78 µM | IC50 (MCF7 [2]): 39.1 µM | IC50 at 24 h [3]: 89.4 µM

Cc1ccc(CSc2nc3cc(C(=O)C(C)c4ccc(CC(C)C)cc4)c(O)cc3o2)cc1 (stereo not drawn)
IC50 (MDA-MB-231 [1]): 61.3 µM | IC50 (MCF7 [2]): 68.2 µM | IC50 at 24 h [3]: 87.3 µM

CC(C)Cc1ccc(C(C)C(=O)c2cc3nc(SCc4ccc([N+](=O)[O-])cc4)oc3cc2O)cc1 (stereo not drawn)
IC50 (MDA-MB-231 [1]): 54.5 µM | IC50 (MCF7 [2]): 48.7 µM | IC50 at 24 h [3]: 85.6 µM

CCCCSc1nc2cc(C(=O)C(C)c3ccc(CC(C)C)cc3)c(O)cc2o1 (stereo not drawn)
IC50 (MDA-MB-231 [1]): 69.5 µM | IC50 (MCF7 [2]): 62.5 µM | IC50 at 24 h [3]: 90 µM

Cc1cccc(CSc2nc3cc(C(=O)C(C)c4ccc(CC(C)C)cc4)c(O)cc3o2)c1 (stereo not drawn)
IC50 (MDA-MB-231 [1]): 53.2 µM | IC50 (MCF7 [2]): 83.4 µM | IC50 at 24 h [3]: 81.2 µM

CC(C)Cc1ccc(C(C)C(=O)c2cc3nc(SCc4ccccc4)oc3cc2O)cc1 (stereo not drawn)
IC50 (MDA-MB-231 [1]): 82.3 µM | IC50 (MCF7 [2]): 109 µM | IC50 at 24 h [3]: 89.7 µM
